Here are results for 15 compounds from ChEMBL document CHEMBL5230128, “An electrophilic warhead library for mapping the reactivity and accessibility of tractable cysteines in protein kinases” (Eur J Med Chem, 2020).

Activity calls are given as the source filed them. The rule behind the calls is not given here. Bounds are passed on as bounds.

For data set [1], the target named is Dual specificity mitogen-activated protein kinase kinase 6 (Homo sapiens) (UniProt P52564). Description: Inhibition of MAP2K6 (unknown origin) at 100 uM preincubated for 1 hr followed by substrate addition and measured after 1 hr by Z-lyte assay relative to control. The settings on record: time 2.0 hrs.
Data set [2] deals with Mitogen-activated protein kinase 1 (Homo sapiens) (UniProt P28482). In words: Inhibition of ERK2 (unknown origin) at 100 uM preincubated for 1 hr followed by substrate addition and measured after 1 hr by Z-lyte assay relative to control. The settings on record: time 2.0 hrs. The method in brief: (§1)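 Z'-LYTE FRET assay with single-concentration fragment tested in duplicate. Kinase and fragment are preincubated 1 h, then fluorophore-labelled peptide substrate is added for a further 1 h. A development protease then cleaves unphosphorylated peptide. Read-out is the 445 nm (coumarin)/520 nm (fluorescein) emission ratio.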

Data set [3] addresses T1, Tyrosine-protein kinase JAK3 (Homo sapiens) (UniProt P52333).
T1 sequence (whole entry): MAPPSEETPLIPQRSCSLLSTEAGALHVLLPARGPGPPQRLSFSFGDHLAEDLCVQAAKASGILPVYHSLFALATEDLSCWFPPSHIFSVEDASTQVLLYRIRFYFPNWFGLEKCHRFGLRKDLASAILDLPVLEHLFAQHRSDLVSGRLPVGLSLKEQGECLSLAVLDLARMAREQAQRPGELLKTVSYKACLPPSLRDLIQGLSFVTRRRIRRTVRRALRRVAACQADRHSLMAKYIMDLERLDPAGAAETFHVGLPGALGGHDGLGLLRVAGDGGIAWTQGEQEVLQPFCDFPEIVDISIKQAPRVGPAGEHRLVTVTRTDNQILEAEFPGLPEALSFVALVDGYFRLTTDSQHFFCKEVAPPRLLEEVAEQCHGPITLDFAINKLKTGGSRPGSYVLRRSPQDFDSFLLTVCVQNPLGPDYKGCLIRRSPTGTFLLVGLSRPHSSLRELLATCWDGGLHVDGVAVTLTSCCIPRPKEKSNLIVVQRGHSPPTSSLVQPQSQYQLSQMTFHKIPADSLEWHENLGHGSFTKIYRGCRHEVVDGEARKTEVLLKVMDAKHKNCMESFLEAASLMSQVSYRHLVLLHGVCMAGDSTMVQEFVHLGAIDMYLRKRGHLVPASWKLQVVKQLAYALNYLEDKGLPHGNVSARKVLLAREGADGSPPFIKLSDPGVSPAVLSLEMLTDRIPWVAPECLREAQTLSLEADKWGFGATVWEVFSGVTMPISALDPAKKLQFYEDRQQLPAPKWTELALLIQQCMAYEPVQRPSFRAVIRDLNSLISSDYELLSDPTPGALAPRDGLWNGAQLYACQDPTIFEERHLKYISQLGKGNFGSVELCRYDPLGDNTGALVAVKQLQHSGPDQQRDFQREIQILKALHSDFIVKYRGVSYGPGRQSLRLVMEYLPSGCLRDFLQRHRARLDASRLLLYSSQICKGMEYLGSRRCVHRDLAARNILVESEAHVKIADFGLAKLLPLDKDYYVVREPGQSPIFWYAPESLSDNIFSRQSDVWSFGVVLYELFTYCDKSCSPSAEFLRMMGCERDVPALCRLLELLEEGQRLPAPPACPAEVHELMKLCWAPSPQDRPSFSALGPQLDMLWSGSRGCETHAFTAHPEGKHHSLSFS
In words: Inhibition of JAK3 (unknown origin) at 100 uM preincubated for 1 hr followed by substrate addition and measured after 1 hr by Z-lyte assay relative to control. Conditions: time 2.0 hrs. The method in brief:
as §1

The target in data set [4] is T1, Tyrosine-protein kinase JAK3 (Homo sapiens). In words: Inhibition of JAK3 (unknown origin) incubated for 120 mins by LC-MS/MS analysis.
Data set [5] is described as follows: Thiol reactivity of compound assessed as half life by LC-MS analysis. Type of data set: physicochemical.
Data set [6] is described as follows: Aqueous stability of the compound assessed as compound degradation by measuring kinetic constant measured after 72 hrs by LC-MS analysis. In kind it is physicochemical. Conditions: buffer.
Data set [7] has as its target Maternal embryonic leucine zipper kinase (Homo sapiens, UniProt Q14680). In words: Inhibition of MELK (unknown origin) at 100 uM preincubated for 1 hr followed by substrate addition and measured after 1 hr by Z-lyte assay relative to control. The settings on record: time 2.0 hrs. The method in brief:
as §1

The target in data set [8] is Ribosomal protein S6 kinase alpha-3 (Homo sapiens, UniProt P51812). In words: Inhibition of RSK2 (unknown origin) at 100 uM preincubated for 1 hr followed by substrate addition and measured after 1 hr by Z-lyte assay relative to control. Conditions: time 2.0 hrs. A digest of the protocol: as §1
Data set [9] is described as follows: Aqueous stability of the compound assessed as compound degradation by measuring half life measured after 72 hrs by LC-MS analysis. Type of data set: physicochemical. The settings on record: aqueous solution.
Data set [10] in a line: Thiol reactivity of compound assessed as kinetic rate constant by LC-MS analysis. In kind it is physicochemical.
In data set [11] the target is Tyrosine-protein kinase BTK (Homo sapiens) (UniProt Q06187). In words: Inhibition of BTK (unknown origin) at 100 uM preincubated for 1 hr followed by substrate addition and measured after 1 hr by Z-lyte assay relative to control. The settings on record: time 2.0 hrs. The method in brief: as §1
Tyrosine-protein kinase BTK (Homo sapiens), sequence (Q06187 whole entry): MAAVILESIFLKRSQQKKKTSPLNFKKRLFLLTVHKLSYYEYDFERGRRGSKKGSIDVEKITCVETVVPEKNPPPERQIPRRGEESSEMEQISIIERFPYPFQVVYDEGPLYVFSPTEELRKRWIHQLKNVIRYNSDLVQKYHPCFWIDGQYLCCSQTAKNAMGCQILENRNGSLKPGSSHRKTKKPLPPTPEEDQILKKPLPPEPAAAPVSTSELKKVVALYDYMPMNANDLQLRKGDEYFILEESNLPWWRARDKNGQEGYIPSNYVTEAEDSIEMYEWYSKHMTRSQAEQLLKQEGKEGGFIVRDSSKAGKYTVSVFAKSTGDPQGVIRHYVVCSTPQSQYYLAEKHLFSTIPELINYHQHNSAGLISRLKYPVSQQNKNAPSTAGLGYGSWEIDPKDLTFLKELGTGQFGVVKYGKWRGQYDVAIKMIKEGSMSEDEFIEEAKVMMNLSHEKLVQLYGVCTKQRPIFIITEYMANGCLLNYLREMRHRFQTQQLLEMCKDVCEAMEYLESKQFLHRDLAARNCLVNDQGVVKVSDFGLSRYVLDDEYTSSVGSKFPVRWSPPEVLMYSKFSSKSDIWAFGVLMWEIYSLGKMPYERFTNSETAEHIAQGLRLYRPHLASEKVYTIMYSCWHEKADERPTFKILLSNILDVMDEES

Maternal embryonic leucine zipper kinase, sequence (Q14680 whole entry, looked up): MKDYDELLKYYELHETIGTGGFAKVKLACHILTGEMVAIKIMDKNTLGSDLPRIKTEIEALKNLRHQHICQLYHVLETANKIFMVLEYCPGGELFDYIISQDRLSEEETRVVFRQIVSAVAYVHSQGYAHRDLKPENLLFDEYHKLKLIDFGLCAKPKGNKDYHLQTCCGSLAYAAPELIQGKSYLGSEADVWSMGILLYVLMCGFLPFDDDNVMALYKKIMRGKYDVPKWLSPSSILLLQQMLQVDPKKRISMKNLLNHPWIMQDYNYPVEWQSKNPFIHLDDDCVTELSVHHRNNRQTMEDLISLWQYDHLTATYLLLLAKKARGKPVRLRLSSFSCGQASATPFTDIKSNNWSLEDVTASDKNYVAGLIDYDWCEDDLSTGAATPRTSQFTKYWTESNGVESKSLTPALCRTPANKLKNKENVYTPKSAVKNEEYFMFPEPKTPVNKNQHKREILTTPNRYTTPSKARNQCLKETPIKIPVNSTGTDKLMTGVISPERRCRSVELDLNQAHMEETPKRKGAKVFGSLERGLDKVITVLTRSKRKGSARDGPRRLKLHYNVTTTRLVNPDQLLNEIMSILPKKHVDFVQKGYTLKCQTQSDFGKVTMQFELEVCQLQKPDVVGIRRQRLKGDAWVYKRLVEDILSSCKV
Ribosomal protein S6 kinase alpha-3, sequence (P51812 whole entry): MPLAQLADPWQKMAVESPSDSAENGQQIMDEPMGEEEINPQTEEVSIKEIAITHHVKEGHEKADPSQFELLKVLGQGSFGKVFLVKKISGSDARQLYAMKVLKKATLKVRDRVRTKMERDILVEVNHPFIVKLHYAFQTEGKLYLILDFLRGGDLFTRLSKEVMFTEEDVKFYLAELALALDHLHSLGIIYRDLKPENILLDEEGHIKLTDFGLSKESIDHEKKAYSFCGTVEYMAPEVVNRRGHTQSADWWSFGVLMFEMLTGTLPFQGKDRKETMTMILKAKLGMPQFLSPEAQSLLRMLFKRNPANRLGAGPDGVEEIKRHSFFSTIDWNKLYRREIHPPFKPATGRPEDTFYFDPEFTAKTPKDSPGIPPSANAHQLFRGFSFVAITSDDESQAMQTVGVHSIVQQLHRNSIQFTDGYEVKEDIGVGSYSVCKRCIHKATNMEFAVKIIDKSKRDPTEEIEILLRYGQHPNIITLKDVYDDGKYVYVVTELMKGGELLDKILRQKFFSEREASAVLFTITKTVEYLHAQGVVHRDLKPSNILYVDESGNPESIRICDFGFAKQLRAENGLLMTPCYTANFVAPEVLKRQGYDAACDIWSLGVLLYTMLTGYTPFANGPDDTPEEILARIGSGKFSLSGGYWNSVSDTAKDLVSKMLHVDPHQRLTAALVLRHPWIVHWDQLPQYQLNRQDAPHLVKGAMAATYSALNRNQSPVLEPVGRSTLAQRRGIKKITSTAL
Mitogen-activated protein kinase 1 (Homo sapiens), sequence (P28482 whole entry, the tested form may be a part): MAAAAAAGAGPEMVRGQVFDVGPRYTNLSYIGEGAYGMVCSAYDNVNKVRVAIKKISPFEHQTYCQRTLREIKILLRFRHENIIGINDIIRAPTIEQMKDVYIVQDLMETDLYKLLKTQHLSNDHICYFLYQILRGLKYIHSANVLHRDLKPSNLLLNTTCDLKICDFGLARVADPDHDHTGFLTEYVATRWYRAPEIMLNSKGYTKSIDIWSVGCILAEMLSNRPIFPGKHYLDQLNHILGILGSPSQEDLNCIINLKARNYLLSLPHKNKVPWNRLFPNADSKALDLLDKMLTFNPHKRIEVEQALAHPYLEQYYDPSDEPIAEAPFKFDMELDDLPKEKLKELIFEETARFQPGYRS

A word on the inhibition: it is the drop in the measured response relative to a control, in per cent. As a reminder, the half-life is the time in which the quantity being followed falls by half. Turning to `O=C1C=CC(=O)N1Cc1cc(C(F)(F)F)cc(C(F)(F)F)c1`, the inhibition was determined as 96% in [1]; 99% in data set [2]; 97% in data set [3]; 101% in data set [7]; 100% in data set [8]; 100% in data set [11]. Further, the inhibition result in [4] is “Active”. Besides, the half-life in data set [5] is < 0.05 h; in data set [9], 0.5 h. For the same compound, the K is 1.525 h⁻¹ in data set [6] and > 13.863 h⁻¹ in [10].

Consider `CC(C)(C)OC(=O)N/N=C\c1cc(C(F)(F)F)cc(C(F)(F)F)c1`, for which the inhibition amounted to 21% in [1]; 6% in data set [2]; 37% in data set [3]; 48% in [7]; 46% in data set [8]; 14% in data set [11]. For the same compound, the inhibition result in data set [4] is “Active”. Further, the half-life in data set [5] is > 72 h; in data set [9], 7.6 h. The K in [6] was 0.091 h⁻¹; in data set [10] it was 0.003 h⁻¹.

Regarding `C#CC(=O)Oc1cc(C(F)(F)F)cc(C(F)(F)F)c1`, the inhibition stood at 47% in data set [1]; 23% in [2]; 37% in [3]; 33% in data set [7]; 34% in data set [8]; 25% in data set [11]. Besides, in [4], the inhibition result is “Active”. For the same compound, the half-life was 31.6 h in data set [5] and 26.7 h in data set [9]. Also, the K in data set [6] stood at 0.026 h⁻¹; in data set [10] it was 0.022 h⁻¹.

For the compound `NC(=O)/C=C/c1cc(C(F)(F)F)cc(C(F)(F)F)c1`, the inhibition in data set [1] worked out at 10%; in data set [2], 6%; in data set [3], 20%; in data set [7], 52%; in data set [8], 51%; in data set [11], 21%. The inhibition result in [4] was “Active”. The half-life in [5] is > 72 h; in data set [9] it was 53.3 h. For the same compound, the K stood at 0.013 h⁻¹ in data set [6] and 0.002 h⁻¹ in [10].

Consider `CCOC(=O)/C=C/c1cc(C(F)(F)F)cc(C(F)(F)F)c1`, for which the inhibition was determined as 7% in data set [1]; 8% in data set [2]; 36% in [3]; 63% in data set [7]; 52% in [8]; 16% in [11]. In addition, the inhibition entry in data set [4] was “Active”. Besides, the half-life in [5] is > 72 h; in [9] it was 2.4 h. Also, the K in data set [6] is 0.289 h⁻¹; in data set [10], 0.005 h⁻¹.

Take `CC(Cl)C(=O)Nc1cc(C(F)(F)F)cc(C(F)(F)F)c1` (stereo not drawn): the inhibition in data set [1] was 21%; in [2], 9%; in data set [3], 15%; in [7], 37%; in data set [8] it was 47%; in data set [11] it was 39%. For the same compound, the inhibition entry in data set [4] is “Active”. Besides, the half-life was > 72 h in [5] and 2.5 h in [9]. Also, the K in data set [6] was 0.277 h⁻¹; in [10] it was 0.002 h⁻¹.

`FC(F)(F)c1cc(C2CO2)cc(C(F)(F)F)c1` (stereo not drawn): the inhibition was 26% in data set [1]; 9% in [2]; 40% in data set [3]; 11% in data set [7]; 56% in [8]; 60% in [11]. Besides, the inhibition result in data set [4] was “Active”.

As for `C=Cc1cc(C(F)(F)F)cc(C(F)(F)F)c1`, the inhibition was 24% in [1]; 8% in data set [2]; -4% in [3]; 44% in data set [7]; 61% in data set [8]; 38% in data set [11]. Also, the inhibition entry in [4] is “Active”. In data set [10], the K worked out at 0.004 h⁻¹.

For the compound `N#Cc1cc(C(F)(F)F)cc(C(F)(F)F)c1`, the inhibition was 11% in data set [1]; 4% in data set [2]; 21% in data set [3]; 15% in data set [7]; 3% in data set [8]; 18% in [11]. Further, the inhibition result in data set [4] was “Active”. In addition, the K in [10] came out at 0.001 h⁻¹.

Turning to `Fc1cc(C(F)(F)F)cc(C(F)(F)F)c1`, the inhibition in data set [1] is 65%; in data set [2], 6%; in [3], 23%; in data set [7] it was 73%; in [8], 68%; in data set [11], 54%. The inhibition entry in data set [4] was “Active”. Moreover, the half-life in [5] was 11 h; in [9], 2.4 h. The K in data set [6] came to 0.286 h⁻¹; in data set [10], 0.063 h⁻¹.

As to `O=C1C=CC(=O)N1c1cc(C(F)(F)F)cc(C(F)(F)F)c1`, the inhibition in data set [1] turned out to be 99%; in [2] it was 102%; in data set [3], 101%; in data set [7] it was 102%; in [8], 102%; in data set [11], 101%. Besides, in data set [4], the inhibition result was “Active”.

With `O=Cc1cc(C(F)(F)F)cc(C(F)(F)F)c1`, the inhibition in data set [1] was 20%; in data set [2], 4%; in data set [3], -1%; in data set [7] it was 11%; in [8] it was 6%; in data set [11], 5%. For the same compound, in [4], the inhibition entry was “Active”. Moreover, the half-life in [5] and in data set [9] was > 72 h each time. For the same compound, the K in [6] and in data set [10] was 0.001 h⁻¹ in each case.

As to `FC(F)(F)c1cc(CN=C=S)cc(C(F)(F)F)c1`, the inhibition in data set [1] came to 98%; in data set [2], 84%; in data set [3], 98%; in [7] it was 100%; in [8] it was 99%; in data set [11], 99%. Besides, the inhibition entry in [4] was “Active”. In addition, the values for the half-life in data set [5] and in data set [9] were < 0.05 h and 2.6 h, respectively. In addition, the K in data set [6] is 0.265 h⁻¹; in data set [10], > 13.863 h⁻¹.

As to `C#Cc1cc(C(F)(F)F)cc(C(F)(F)F)c1`, the inhibition came to 11% in data set [1]; 4% in data set [2]; 7% in [3]; 24% in data set [7]; 36% in [8]; 24% in data set [11]. In addition, the inhibition entry in data set [4] was “Active”. In data set [10], the K worked out at 0.007 h⁻¹.

On to `N#C/C=C/c1cc(C(F)(F)F)cc(C(F)(F)F)c1`, for which the inhibition in data set [1] came to 23%; in data set [2] it was 4%; in data set [3], 26%; in [7], 7%; in data set [8] it was 16%; in data set [11] it was 16%. For the same compound, in data set [4], the inhibition entry was “Active”. Moreover, the half-life in [5] was 4 h; in data set [9] it was 3.9 h. Moreover, the K in data set [6] amounted to 0.18 h⁻¹; in [10] it was 0.175 h⁻¹.
